We go through 4 compounds from ChEMBL document CHEMBL1143913, “Pyrimidinone-peptoid hybrid molecules with distinct effects on molecular chaperone function and cell proliferation” (Bioorg Med Chem, 2008).

The subject of assay [1] is Saccharomyces cerevisiae. The assay is described as follows: Inhibition of SV40 T antigen-stimulated Hsp70 ATPase in yeast assessed as ATP hydrolysis relative to control. A digest of the protocol:
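Yeast Ssa1p was pre-bound to ATP and run as a single-turnover assay with purified SV40 TAg (0.4 µM). Compound (300 µM) or DMSO was added at 60 s, and that time was set to zero. Runs were averaged over multiple experiments, kinetics were fitted, and the value is the fold change in TAg-stimulated ATP hydrolysis versus DMSO.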

In a further assay the test system is MCF7. The assay is described as follows: Antiproliferative activity against human MCF7 cells after 96 hrs by MTS assay. Format: functional. To be noted: MCF7, 96 h. A digest of the protocol:
(§1)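 Cells were kept in exponential growth in DMEM with 10% FBS, 1% penicillin and 1% glutamine, seeded at 4,000 per well and grown 48 h, with a time-zero plate counted. They were then exposed for 72 h to DMSO (1 v/v) or a concentration range in quadruplicate. Cell number was read by MTS/N-methylphenazine methylsulfate absorbance at 490 minus 630 nm. GI50 is relative to DMSO over the 72 h or 96 h period, and values above 50 µM are given as >50.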
(Formazan colour is commonly taken as a measure of viable cells.)

In assay [2] the test system is Saccharomyces cerevisiae. The assay is described as follows: Inhibition of yeast Hsp70 ATPase assessed as ATP hydrolysis relative to control. A digest of the protocol:
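Purified yeast Hsp70 (Ssa1p) was pre-bound to ATP and run as a single-turnover assay, so that only the hydrolysis step is measured. Compound (300 µM) or DMSO was added at 0 s, and that time was set to zero. Results from multiple experiments were averaged, kinetics were fitted, and the value is the fold change in hydrolysis versus DMSO.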

In another assay the test system is HT-29. The assay is described as follows: Antiproliferative activity against human HT29 cells after 96 hrs by MTS assay. The conditions noted are these: HT-29, 96 h. In kind it is functional. A digest of the protocol: as §1
Another assay concerns SK-BR-3. The assay is described as follows: Antiproliferative activity against human SK-BR3 cells after 96 hrs by MTS assay. In kind it is functional. To be noted: SK-BR-3, 96 h. In a few lines: as §1
Assay [3] in a line: Binding affinity to Hsp90.
Assay [4] can be described thus: Binding affinity to Hsp70.

In general, GI50 refers to the concentration giving 50% growth inhibition. A word on the Kd: it is a measure of binding affinity in units of concentration. A lower Kd goes with a tighter complex.

As for `CCCCCCN(C(=O)CCCCCN1C(=O)NC(c2ccc(-c3ccccc3)cc2)C(C(=O)OCc2ccccc2)=C1C)C(C(=O)NCCCC)c1ccc(OCC(=O)OC)c(C(=O)OC)c1` (stereo not drawn), the Fold change in the assay with Saccharomyces cerevisiae [1] is -2; with Saccharomyces cerevisiae [2], 1.7. Further, the GI50 in the assay on MCF7 is 14.7 µM; in the assay on HT-29, above 50 µM; in the assay with SK-BR-3, 27 µM. Moreover, in the assay on SK-BR-3 (read-out: ED50 (the source's name)), the EC50 amounted to 8 µM.

As to `N=C(N)NCCCCCCC(=O)NC(O)C(=O)NCCCCNCCCN` (stereo not drawn) [GUSPERIMUS], the Kd in assay [3] and in assay [4] was 4 µM throughout.

For the compound `CCCCCCN(C(=O)CCCCCN1C(=O)NC(c2ccccc2)C(C(=O)OCc2ccccc2)=C1C)C(C(=O)NCCCC)c1ccc(OCC(=O)OC)c(C(=O)OC)c1` (stereo not drawn), the Fold change in the assay with Saccharomyces cerevisiae [1] was -1.1; with Saccharomyces cerevisiae [2] it was 1.1. Further, the GI50 was 2.4 µM in the assay on MCF7, 4.8 µM with HT-29 and 6.5 µM in the assay on SK-BR-3.

As for `CCCCNC(=O)C(c1ccc(OCC(=O)OC)c(C(=O)OC)c1)N(CCOC)C(=O)CCCCCN1C(=O)NC(c2ccc(-c3ccccc3)cc2)C(C(=O)OCc2ccccc2)=C1C` (stereo not drawn), the Fold change in the assay on Saccharomyces cerevisiae [1] is -1.8; with Saccharomyces cerevisiae [2], 1.5. In addition, the GI50 in the assay on MCF7 turned out to be 7.8 µM; with HT-29, 3.1 µM; with SK-BR-3, 8.8 µM.
